Results taken from ChEMBL document CHEMBL4265871, “Novel alkylated azoles as potent antifungals” (Eur J Med Chem, 2017).
In brackets after ≈: the same amount, converted by molar mass.

Experiments:
[1] = Selectivity index, ratio of […] for toxicity in human BEAS2B cells to MIC50 for antifungal activity against Aspergillus flavus ATCC MYA-3631; format: cell-based; details: BEAS-2B cells, read-out: Selectivity Index
[2] = Selectivity index, ratio of […] for toxicity in human A549 cells to MIC50 for antifungal activity against Aspergillus terreus ATCC MYA-3633; format: cell-based; details: read-out: Selectivity Index
[3] = tested on: Candida albicans; assay: Antifungal activity against ITC and FLC-resistant Candida albicans ATCC MYA-1003 incubated for 48 hrs by modified CLSI M27-A3 protocol based method; format: functional; details: ATCC MYA-1003, 48 h
In short: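 Because these Candida strains show trailing growth, MIC-2 was read, meaning 50% growth inhibition. Caspofungin and voriconazole were tested here; other controls came from earlier work.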

[4] = Hemolytic activity in mouse erythrocytes assessed as hemolysis level at 15.6 ug/ml incubated for 1 hr at 37 degC; format: ADME, cell-based, Erythrocyte; details: read-out: Activity
In short: (§1)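 Mouse erythrocytes incubated 1 h at 37 °C with test agents over 1.95 to 125 µg/mL. Percent lysis is read for each concentration.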

[5] = Toxicity in human A549 cells assessed as reduction in cell viability incubated for 24 hrs by resazurin dye based assay
In short: (§2)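 Toxicity tested in the nucleated lines A549 and BEAS-2B to give EC50 values. Selectivity index is EC50 against the mammalian line divided by the MIC against a given fungal strain.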

[6] = tested on: Aspergillus flavus; assay: Antifungal activity against Aspergillus flavus ATCC MYA-3631 incubated for 48 hrs by CLSI M38-A2 protocol based method; format: functional; details: ATCC MYA-3631, 48 h, read-out: MIC100
[7] = Selectivity index, ratio of EC50 for toxicity in human BEAS2B cells to MIC50 for antifungal activity against ITC and FLC-susceptible Candida albicans ATCC MYA-2310; format: cell-based; details: BEAS-2B cells, read-out: Selectivity Index
In short: (§3)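 Ratio of the compound's EC50 against BEAS-2B cells to its MIC against the named C. albicans strain. […] For C. albicans strains other than ATCC 10231, trailing growth meant MIC-2 was taken, meaning 50% growth inhibition.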

[8] = tested on: Candida albicans; assay: Antifungal activity against Candida albicans ATCC 10231 incubated for 48 hrs by modified CLSI M27-A3 protocol based method; format: functional; details: ATCC 10231, 48 h, read-out: MIC100
In short: (§4)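 For C. albicans ATCC 10231, C. krusei ATCC 6258 and C. parapsilosis ATCC 22019, MIC-0 was read, meaning complete growth inhibition. For azole controls, MIC-2 (50% growth inhibition) was reported instead. Caspofungin and voriconazole were tested here; other controls came from earlier work.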

[9] = Selectivity index, ratio of EC50 for toxicity in human A549 cells to MIC50 for antifungal activity against Candida albicans ATCC 64124; format: cell-based; details: read-out: Selectivity Index
In short: (§5)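 Selectivity index is the EC50 against the mammalian line (A549 or BEAS-2B) divided by the MIC against the given fungal strain.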

[10] = Selectivity index, ratio of EC50 for toxicity in human BEAS2B cells to MIC50 for antifungal activity against Candida albicans ATCC 64124; format: cell-based; details: BEAS-2B cells, read-out: Selectivity Index; in short: as §5
[11] = Hemolytic activity in mouse erythrocytes assessed as hemolysis level at 3.9 ug/ml incubated for 1 hr at 37 degC; format: ADME, cell-based, Erythrocyte; details: read-out: Activity; in short: as §1
[12] = in vitro; details: mouse, mouse erythrocytes
[13] = Selectivity index, ratio of EC50 for toxicity in human A549 cells to MIC50 for antifungal activity against Candida krusei ATCC 6258
[14] = Selectivity index, ratio of […] for toxicity in human BEAS2B cells to MIC50 for antifungal activity against Aspergillus terreus ATCC MYA-3633; format: cell-based; details: BEAS-2B cells, read-out: Selectivity Index
[15] = tested on: Pichia kudriavzevii; assay: Antifungal activity against Candida krusei ATCC 6258 incubated for 48 hrs by modified CLSI M27-A3 protocol based method; format: functional; details: ATCC 6258, 48 h, read-out: MIC100; in short: as §4
[16] = Hemolytic activity in mouse erythrocytes assessed as hemolysis level at 7.8 ug/ml incubated for 1 hr at 37 degC; format: ADME, cell-based, Erythrocyte; details: read-out: Activity; in short: as §1
[17] = Selectivity index, ratio of EC50 for toxicity in human BEAS2B cells to MIC50 for antifungal activity against ITC and FLC-resistant Candida albicans ATCC MYA-90819; format: cell-based; details: BEAS-2B cells, read-out: Selectivity Index; in short: as §3
[18] = Selectivity index, ratio of EC50 for toxicity in human A549 cells to MIC100 for antifungal activity against Candida albicans ATCC 10231; format: cell-based; details: read-out: Selectivity Index; in short: as §5
[19] = Hemolytic activity in mouse erythrocytes assessed as hemolysis level at 1.95 ug/ml incubated for 1 hr at 37 degC; format: ADME, cell-based, Erythrocyte; details: read-out: Activity; in short: as §1
[20] = Selectivity index, ratio of EC50 for toxicity in human BEAS2B cells to MIC50 for antifungal activity against ITC and FLC-resistant Candida albicans ATCC MYA-1003; format: cell-based; details: BEAS-2B cells, read-out: Selectivity Index; in short: as §5
[21] = tested on: Aspergillus terreus; assay: Antifungal activity against Aspergillus terreus ATCC MYA-3633 incubated for 48 hrs by CLSI M38-A2 protocol based method; format: functional; details: ATCC MYA-3633, 48 h, read-out: MIC100
[22] = Selectivity index, ratio of EC50 for toxicity in human BEAS2B cells to MIC100 for antifungal activity against Candida albicans ATCC 10231; format: cell-based; details: BEAS-2B cells, read-out: Selectivity Index; in short: as §5
[23] = Hemolytic activity in mouse erythrocytes assessed as hemolysis level at 31.3 ug/ml incubated for 1 hr at 37 degC; format: ADME, cell-based, Erythrocyte; details: read-out: Activity; in short: as §1
[24] = Toxicity in human BEAS2B cells assessed as reduction in cell viability incubated for 24 hrs by resazurin dye based assay; details: BEAS-2B cells; in short: as §2
[25] = Selectivity index, ratio of […] for toxicity in human BEAS2B cells to MIC50 for antifungal activity against Aspergillus nidulans ATCC 38163; format: cell-based; details: BEAS-2B cells, read-out: Selectivity Index
[26] = Selectivity index, ratio of EC50 for toxicity in human BEAS2B cells to MIC50 for antifungal activity against Candida krusei ATCC 6258; details: BEAS-2B cells
[27] = Selectivity index, ratio of EC50 for toxicity in human A549 cells to MIC50 for antifungal activity against ITC and FLC-resistant Candida albicans ATCC MYA-90819; format: cell-based; details: read-out: Selectivity Index; in short: as §5
[28] = Selectivity index, ratio of EC50 for toxicity in human BEAS2B cells to MIC50 for antifungal activity against Candida glabrata ATCC 2001; format: cell-based; details: BEAS-2B cells, read-out: Selectivity Index; in short: as §5
[29] = Selectivity index, ratio of EC50 for toxicity in human A549 cells to MIC50 for antifungal activity against ITC and FLC-susceptible Candida albicans ATCC MYA-2876; format: cell-based; details: read-out: Selectivity Index; in short: as §5
[30] = Selectivity index, ratio of EC50 for toxicity in human A549 cells to MIC50 for antifungal activity against Candida glabrata ATCC 2001; format: cell-based; details: read-out: Selectivity Index; in short: as §5
[31] = Hemolytic activity in mouse erythrocytes assessed as hemolysis level at 125 ug/ml incubated for 1 hr at 37 degC; format: ADME, cell-based, Erythrocyte; details: read-out: Activity; in short: as §1
[32] = Selectivity index, ratio of […] for toxicity in human A549 cells to MIC50 for antifungal activity against Aspergillus nidulans ATCC 38163; format: cell-based; details: read-out: Selectivity Index
[33] = Selectivity index, ratio of EC50 for toxicity in human A549 cells to MIC50 for antifungal activity against ITC and FLC-resistant Candida albicans ATCC MYA-1003; format: cell-based; details: read-out: Selectivity Index; in short: as §5

Row | SMILES | selectivity ratio [1] | selectivity ratio [2] | MIC50 [3] | EC50 at 24 h [5] | MIC [6] | selectivity ratio [7] | MIC [8] | selectivity ratio [9] | selectivity ratio [10] | selectivity ratio [13] | selectivity ratio [14] | MIC [15] | selectivity ratio [17] | selectivity ratio [18] | selectivity ratio [20] | MIC [21] | selectivity ratio [22] | EC50 at 24 h [24] | selectivity ratio [25] | selectivity ratio [26] | further results
1 | CCCCCCC(O)(Cn1cncn1)c1ccc(F)cc1F (configuration not stated) | 2 | 4 | 6.3 µM (≈ 1.95 µg/mL) | 35 µg/mL (≈ 113 µM) | 50.4 µM (≈ 15.6 µg/mL) | 8 | 6.3 µM (≈ 1.95 µg/mL) | 4 | 4 | 292 | 4 | 0.39 µM (≈ 0.121 µg/mL) | 16 | 18 | 16 | 25.2 µM (≈ 7.8 µg/mL) | 16 | > 31.3 µg/mL | 65 | 261 | hemolysis at 1 h, 15.6 ug/ml [4]: 8.2%; hemolysis at 1 h, 3.9 ug/ml [11]: 0%; hemolysis at 1 h, 62.5 ug/ml [12]: 26.3%; hemolysis at 1 h, 7.8 ug/ml [16]: 0%; hemolysis at 1 h, 1.95 ug/ml [19]: 0%; hemolysis at 1 h, 31.3 ug/ml [23]: 10.4%; selectivity ratio [27]: 18; selectivity ratio [28]: 8; selectivity ratio [29]: 18; selectivity ratio [30]: 9; hemolysis at 1 h, 125 ug/ml [31]: 60.9%; selectivity ratio [32]: 73; selectivity ratio [33]: 18
2 | CCCCCC(O)(Cn1cncn1)c1ccccc1F (configuration not stated) | 4 | 9 | 14.1 µM (≈ 3.91 µg/mL) | 37 µg/mL (≈ 133 µM) | 28.1 µM (≈ 7.79 µg/mL) | 32 | 14.1 µM (≈ 3.91 µg/mL) | 1 | 1 | 617 | 8 | 0.22 µM (≈ 0.061 µg/mL) | 65 | 9 | 8 | 14.1 µM (≈ 3.91 µg/mL) | 8 | > 31.3 µg/mL | 65 | 522 | hemolysis at 1 h, 15.6 ug/ml [4]: 0%; hemolysis at 1 h, 3.9 ug/ml [11]: 0%; hemolysis at 1 h, 62.5 ug/ml [12]: 0%; hemolysis at 1 h, 7.8 ug/ml [16]: 0%; hemolysis at 1 h, 1.95 ug/ml [19]: 0%; hemolysis at 1 h, 31.3 ug/ml [23]: 0%; selectivity ratio [27]: 77; selectivity ratio [28]: 32; selectivity ratio [29]: 38; selectivity ratio [30]: 38; hemolysis at 1 h, 125 ug/ml [31]: 20.7%; selectivity ratio [32]: 77; selectivity ratio [33]: 9
3 | CCCCCCC(O)(Cn1cncn1)c1ccc(Cl)cc1Cl (configuration not stated) | 7 | 5 | 2.8 µM (≈ 0.958 µg/mL) | 20 µg/mL (≈ 58.4 µM) | 11.4 µM (≈ 3.9 µg/mL) | 14 | 0.7 µM (≈ 0.24 µg/mL) | 10 | 14 | 667 | 7 | 0.09 µM (≈ 0.0308 µg/mL) | 14 | 83 | 29 | 11.4 µM (≈ 3.9 µg/mL) | 117 | 28 µg/mL (≈ 81.8 µM) | 58 | 933 | hemolysis at 1 h, 15.6 ug/ml [4]: 105%; hemolysis at 1 h, 3.9 ug/ml [11]: 0%; hemolysis at 1 h, 62.5 ug/ml [12]: 98%; hemolysis at 1 h, 7.8 ug/ml [16]: 1.6%; hemolysis at 1 h, 1.95 ug/ml [19]: 0%; hemolysis at 1 h, 31.3 ug/ml [23]: 92%; selectivity ratio [27]: 10; selectivity ratio [28]: 14; selectivity ratio [29]: 21; selectivity ratio [30]: 10; hemolysis at 1 h, 125 ug/ml [31]: 105%; selectivity ratio [32]: 42; selectivity ratio [33]: 21
4 | CCCC(O)(Cn1cncn1)c1ccc(Cl)cc1Cl (configuration not stated) | 2 | 8 | 3.2 µM (≈ 0.961 µg/mL) | > 31.3 µg/mL | 52 µM (≈ 15.6 µg/mL) | 8 | 0.8 µM (≈ 0.24 µg/mL) | 8 | 8 | 522 | 8 | 0.2 µM (≈ 0.06 µg/mL) | 8 | 130 | 32 | 13 µM (≈ 3.9 µg/mL) | 130 | > 31.3 µg/mL | 16 | 522 | selectivity ratio [27]: 8; selectivity ratio [28]: 8; selectivity ratio [29]: 16; selectivity ratio [30]: 8; selectivity ratio [32]: 16; selectivity ratio [33]: 32
5 | CCCCCC(O)(Cn1cncn1)c1ccc(F)cc1 (configuration not stated) | 1 | 1 | > 113 µM | > 31.3 µg/mL | > 113 µM | 8 | 14.1 µM (≈ 3.91 µg/mL) | 1 | 1 | 32 | 1 | 3.5 µM (≈ 0.971 µg/mL) | 34 | 8 | 1 | 113 µM (≈ 31.3 µg/mL) | 8 | 33 µg/mL (≈ 119 µM) | 8 | 34 | selectivity ratio [27]: 32; selectivity ratio [28]: 4; selectivity ratio [29]: 4; selectivity ratio [30]: 4; selectivity ratio [32]: 8; selectivity ratio [33]: 1
6 | CCCCCC(O)(Cn1cncn1)c1ccc(Cl)cc1 (configuration not stated) | 1 | 1 | 6.6 µM (≈ 1.94 µg/mL) | > 31.3 µg/mL | > 106 µM | 2 | 6.6 µM (≈ 1.94 µg/mL) | 4 | 4 | 261 | 1 | 0.41 µM (≈ 0.12 µg/mL) | 16 | 16 | 16 | > 106 µM | 16 | > 31.3 µg/mL | 4 | 261 | selectivity ratio [27]: 16; selectivity ratio [28]: 8; selectivity ratio [29]: 2; selectivity ratio [30]: 8; selectivity ratio [32]: 4; selectivity ratio [33]: 16
